ChEMBL document CHEMBL1671761, “Preclinical characterization of BI 201335, a C-terminal carboxylic acid inhibitor of the hepatitis C virus NS3-NS4A protease” (Antimicrob Agents Chemother, 2010)

Tests used:
[1] = Inhibition of HCV 1a NS3/4A protease; set-up: species or system Hepatitis C virus subtype 1a; conditions: read-out: Ki(app)
Method in brief: (§1)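 Substrate was 5 μM anthranilyl-DDIVPAbu[C(O)-O]AMY(3-NO2)TW-OH in 50 mM Tris pH 8.0, 0.25 M citrate, 0.01% dodecylmaltoside, 1 mM TCEP, 5% DMSO. Run at 23°C for 60-70 min, stopped with MES pH 5.8, read by product fluorescence. IC50 converted to apparent Ki via IC50=Ki(1+[S]/Km). Mean ± SD, ≥3 experiments.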

Hepatitis C virus [2] = test: Inhibition of HCV 1b NS3/4A protease; set-up: species or system Hepatitis C virus subtype 1b; conditions: read-out: Ki(app)
Method in brief: as §1, with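 “Full-length NS3 coexpressed with the 54-residue NS4A, 0.5 nM (2.5 nM for genotype 1a). Substrate” for “Substrate”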

[3] = Inhibition of HCV 2a NS3/4A protease; set-up: species or system Hepatitis C virus subtype 2a; conditions: read-out: Ki(app); method in brief: as §1
[4] = Inhibition of HCV 2b NS3/4A protease; set-up: species or system Hepatitis C virus subtype 2b; conditions: read-out: Ki(app); method in brief: as §1
[5] = Inhibition of HCV 3a NS3/4A protease; set-up: species or system Hepatitis C virus subtype 3a; conditions: read-out: Ki(app); method in brief: as §1
[6] = Inhibition of HCV 4a NS3/4A protease; set-up: species or system Hepatitis C virus subtype 4a; conditions: read-out: Ki(app); method in brief: as §1
[7] = Inhibition of HCV 6a NS3/4A protease; set-up: species or system Hepatitis C virus subtype 6a; conditions: read-out: Ki(app); method in brief: as §1
Neutrophil elastase = Neutrophil elastase (Homo sapiens, UniProt P08246); test: Inhibition of human leukocyte elastase after 60 mins fluorescence assay
Cathepsin B = Cathepsin B (Homo sapiens, UniProt P07858); test: Inhibition of human CatB after 60 mins fluorescence assay
[8] = Binding affinity to HCV 5a NS3/4A protease; set-up: species or system Hepatitis C virus subtype 5a; conditions: read-out: Ki(app); method in brief: as §1
Huh-7 = test: Cytotoxicity activity against human HuH7 cells by MTT assay; assay type: functional
Method in brief: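 MTT assay in proliferating Huh-7 cells exposed 72 h to serial inhibitor dilutions; formazan read at 570 nm. CC50 taken from percent inhibition.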

Hepatitis C virus [9] = test: Antiviral activity against HCV 1a infected in Huh7 cells assessed as inhibition of viral replication after 72 hrs by RT-PCR; assay type: functional, organism-based, Hepacivirus hominis; conditions: subtype 1a, Huh-7, 72 h
Method in brief: (§2)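 Huh-7-derived subgenomic replicon cells of genotype 1a or 1b, grown in DMEM/10% FBS with G418. Replicon RNA was quantified by TaqMan real-time RT-PCR against an in vitro-transcribed RNA standard curve and normalized to total RNA (RiboGreen).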

Hepatitis C virus [10] = test: Antiviral activity against HCV 1b infected in Huh7 cells assessed as inhibition of viral replication after 72 hrs by RT-PCR; assay type: functional, organism-based, Hepacivirus hominis; conditions: genotype 1b, Huh-7, 72 h; method in brief: as §2
[11] = Apparent permeability from apical to basolateral side in human Caco2 cells; assay type: ADME, cell-based; conditions: Caco-2, read-out: permeability
Method in brief: (§3)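 Caco-2 monolayers were differentiated 23-25 days on Transwell inserts. After 30 min at 37°C, compound was added to the donor side (apical for A-to-B, basolateral for B-to-A). Receiver sampled at 0, 1, 2, 3 h; analysed by HPLC.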

[12] = Apparent permeability from basolateral to apical side in human Caco2 cells; assay type: ADME, cell-based; conditions: Caco-2, read-out: permeability; method in brief: as §3
[13] = Clearance in human liver microsomes; assay type: ADME, Microsome; conditions: read-out: QH
Method in brief: (§4)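 Male liver microsomes (Sprague-Dawley rat, beagle dog, human, rhesus monkey) at 1 mg microsomal protein in 1 ml of 0.066 M Tris pH 7.4 with 2.5 mM NADPH. Initial compound concentration was 2 μM. Incubations ran at 37°C and were started with NADPH. Samples were taken at 0, 10 and 20 min and quenched with an equal volume of 1:1 acetonitrile-methanol. Supernatants were analysed by HPLC and clearance calculated by the Obach method.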

[14] = Clearance in Sprague-Dawley rat liver microsomes; assay type: ADME, Microsome; conditions: read-out: QH; method in brief: as §4

Neutrophil elastase, sequence (P08246 whole entry): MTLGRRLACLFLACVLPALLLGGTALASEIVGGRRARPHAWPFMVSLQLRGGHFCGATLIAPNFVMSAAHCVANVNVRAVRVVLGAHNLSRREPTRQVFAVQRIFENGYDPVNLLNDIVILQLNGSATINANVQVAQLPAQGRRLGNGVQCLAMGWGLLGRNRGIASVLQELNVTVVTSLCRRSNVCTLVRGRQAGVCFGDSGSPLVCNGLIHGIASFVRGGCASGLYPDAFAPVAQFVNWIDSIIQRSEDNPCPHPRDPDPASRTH

Structure (SMILES) | Ki [1] [nM] | Ki (Hepatitis C virus [2]) [nM] | Ki [3] [nM] | Ki [4] [nM] | Ki [5] [nM] | Ki [6] [nM] | Ki [7] [nM] | IC50 (Neutrophil elastase) [nM] | IC50 (Cathepsin B) [nM] | Ki [8] [nM] | CC50 (Huh-7) [nM] | EC50 (Hepatitis C virus [9]) [nM] | EC50 (Hepatitis C virus [10]) [nM] | Papp A→B [11] [×10⁻⁶ cm/s] | Papp B→A [12] [×10⁻⁶ cm/s] | hepatic extraction ratio [13] | hepatic extraction ratio [14]
CCC[C@H](NC(=O)[C@@H]1[C@H]2CCC[C@H]2CN1C(=O)[C@@H](NC(=O)[C@@H](NC(=O)c1cnccn1)C1CCCCC1)C(C)(C)C)C(=O)C(=O)NC1CC1 | 3.2 | 4.4 | 15 | 73 | 160 | 50 | 4.5 | 680 | 2300 | 110 | 37000 | 700 | 540 | 4.1 | 23 | 0.64 | 0.41
CC(C)(C)NC(=O)N[C@H](C(=O)N1C[C@H]2[C@@H]([C@H]1C(=O)NC(CC1CCC1)C(=O)C(N)=O)C2(C)C)C(C)(C)C (stereo partly specified) [BOCEPREVIR] | 1.1 | 2 | 7.3 | 28 | 23 | 8.6 | 2.3 | 17000 | 6200 | 18 | > 70000 | 550 | – | 0.6 | 23 | – | –
